Compounds with a hit are over-represented: about 2% of the library has one in this group of screens.
TROY signal inh: inhibitors of TROY-driven NF-kB signaling, primary screen, Q293 LMP1-TROYcd cells, NF-kB luciferase, uHTS; Q293 LMP1-TROYcd NF-kB luciferase reporter, 4 h; inhibition, % at 10 µM; 360,000 tested, 0.98% active; AID 1347056, 2019;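 active = compounds whose plate-normalised and pattern-corrected inhibition of the luciferase reporter signal at the single screening dose is 50% or more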
NR2E3 ag-1: inhibitors of NR2E3-RetCOR corepressor binding, primary screen, NR2E3 agonist project, biochemical, TR-FRET, GST-NR2E3, biotin-RetCOR; Photoreceptor-specific nuclear receptor (Homo sapiens), Q9Y5X4; 1536-well; inhibition of corepressor binding, % at 4.78 µM; 320,000 tested, 0.12% active;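 active = percent inhibition above the cutoff of mean plus 3 SD of all tested compounds, set per screening campaign, cut at about 20% in these data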;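 also: 0% = DMSO wells and 100% = biotin wells as full block of FRET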
Target sequence (Q9Y5X4 whole entry, looked up): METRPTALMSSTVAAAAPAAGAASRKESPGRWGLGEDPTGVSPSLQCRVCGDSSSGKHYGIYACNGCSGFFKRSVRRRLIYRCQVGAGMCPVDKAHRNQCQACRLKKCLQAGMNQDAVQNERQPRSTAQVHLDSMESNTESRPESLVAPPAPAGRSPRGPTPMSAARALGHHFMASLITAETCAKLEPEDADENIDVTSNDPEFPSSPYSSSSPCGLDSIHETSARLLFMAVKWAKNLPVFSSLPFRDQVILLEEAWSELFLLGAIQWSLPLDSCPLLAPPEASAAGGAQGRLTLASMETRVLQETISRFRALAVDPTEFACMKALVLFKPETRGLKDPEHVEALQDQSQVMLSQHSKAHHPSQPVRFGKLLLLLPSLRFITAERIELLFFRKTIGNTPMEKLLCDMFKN
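Test system – NR2E3–RetCOR corepressor complex · Quantity – NR2E3 fusion 1.35 nM · Buffer or medium – Tris pH 7.5 · Incubation – Compound–protein incubation for 5 h at 4 °C · Technique – TR-FRET, Eu(K)-anti-GST donor, streptavidin-D2 acceptor, ex 340, em 617/671 nm · Evaluation – percent inhibition of 671/617 nm emission ratio versus biotin and DMSO controls · Plate – 1536-well format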
NR2E3 ag-2: NR2E3 agonists in two-hybrid cells, primary screen, cell-based, luminescence, CHO-S, Gal4-NCOR/VP16-NR2E3 | 360,000 tested, 0.35% active | luciferase | inhibition of corepressor binding, % at 3.98 µM | Photoreceptor-specific nuclear receptor (Homo sapiens), Q9Y5X4;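 active = inhibition above the mean of all tested compounds plus 3 SD, cut at about 70% in these data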;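 also: 0% = DMSO with NR2E3 transfected cells and 100% = cells lacking NR2E3 construct; higher means lower luciferase signal from less NR2E3 corepressor binding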
LMP1 NFkB inh: EBV LMP1-driven NF-kappaB luciferase reporter inhibitors, primary screen, cell-based, luminescence, single point | LMP1-induced NF-kappaB luciferase reporter cells | inhibition, % at 12.5 µM | 350,000 tested, 0.69% active | AID 504558, 2011; in the data active = inhibition above about 41%;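 also: 0% = neutral control wells and 100% = reference inhibitor control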
HIF act: HIF pathway transcriptional activators, primary screen, cell-based, U2OS HRE-luciferase, luminescence. U2OS HRE-luciferase reporter; normalized: DMSO 0%, desferrioxamine 100%. AID 1910, 2009. 300,000 tested, 0.32% active. activation, % at 7.5 µM (by protocol);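 active = mean activation of at least 10% of the iron chelator positive control signal, with at least half of replicates also reaching 10%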
NR2E3 ag confirm: NR2E3 agonist confirmation in cells, cell-based, luminescence, CHO-S two-hybrid. shares compounds with NR2E3 ag-2. CHO-S mammalian two-hybrid NR2E3-NCOR, luciferase luminescence. inhibition, % at 3.98 µM. 2,300 tested, 51% active. AID 624378, 2012;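 active = average inhibition above a cutoff equal to the mean inhibition of all tested compounds plus one SD, cut at about 70% in these data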;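 also: 0% = DMSO in NR2E3 cells and 100% = DMSO in cells lacking NR2E3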
GAL4-VP16 luc: GAL4-VP16 reporter modulators, confirmation, counter-screen for NR2E3 agonist project, cell-based, luminescence, CHO-S, high throughput; inhibition, % at 3.98 µM; CHO-S GAL4-VP16 luciferase reporter; 2,300 tested, 29% active; shares compounds with NR2E3 ag-2;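 active = mean inhibition above a cutoff equal to the average over all tested compounds plus one standard deviation, cut at about 70% in these data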;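 also: luciferase from a UAS reporter driven by GAL4-VP16 transactivation; 0% = DMSO with VP16-transfected cells and 100% = DMSO with cells lacking VP16; higher means less reporter light so more repression of VP16 activity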
Numbers without * were called inactive; · = no result shown.

SMILES	TROY signal inh	NR2E3 ag-1	NR2E3 ag-2	LMP1 NFkB inh	HIF act	NR2E3 ag confirm	GAL4-VP16 luc
CCc1ccc([C@@H]2CC=C(C(=O)O)[C@H](c3ccc(Cl)cc3)N2S(=O)(=O)c2ccc(C)cc2)cc1	34	4	76*	5	·	56	40
O=C(OCCN1C(=O)c2cccc3c(N4CCOCC4)ccc(c23)C1=O)c1ccccc1Cl	73*	4	52	14	3	93*	92*
Cn1cccc1C(=O)/C(C#N)=C/c1ccc(F)cc1	46	0	6	-1	2	·	·
Clc1ccc2ccc3cccnc3c2n1	-22	·	-11	0	1	·	·
CCC(=O)C(C#N)(c1ccc(OC)c(OC)c1)C(C)C (stereo not drawn)	-6	-3	-17	-1	·	·	·
O=C(NC(Nc1nc2ccc([N+](=O)[O-])cc2s1)(C(F)(F)F)C(F)(F)F)c1cccnc1	15	0	101*	32	1	98*	89*
CCN1CCN(C(=O)C2CCC(=O)N(Cc3cccc(C(F)(F)F)c3)C2)CC1 (stereo not drawn)	-2	1	3	-12	0	·	·
CSc1ccc(S(=O)(=O)NC(C)c2ccccc2)cc1 (stereo not drawn)	-11	4	-13	3	0	·	·
O=C(Nc1ccc(Oc2ccccc2)cc1)c1csc([C@H]2C[C@H](O)[C@@H](CO)O2)n1	20	·	48	·	·	78*	61
O=c1[nH]c(=S)[nH]cc1Oc1ccc(Cl)cc1Cl	-15	·	4	-1	-1	·	·
O=S(=O)(Nc1ccc2c(c1)OCCO2)c1cccc2nsnc12	84*	5	52	38	-2	-2	-7
CC(=NNC(=S)Nc1ccc(C)cc1)c1ccccn1	-34	·	71*	62*	·	-24	5
Cc1c(NC(=O)C(C)OC(=O)/C=C/c2ccc(OC(F)F)cc2)c(=O)n(-c2ccccc2)n1C (stereo not drawn)	16	1	-7	1	-2	·	·
Cc1cc(O)c(Sc2ncn[nH]2)cc1NS(=O)(=O)c1ccc(Cl)cc1	-17	2	14	6	·	·	·
CCOC(=O)c1cn(Cc2ccc(C)cc2)c2cc(F)ccc2c1=O	-5	-6	6	5	-1	·	·
Cc1ccc(Nc2nc(N)c([N+](=O)[O-])c(N3CCOCC3)n2)cc1C	-19	-2	48	-22	0	6	-18
Cc1csc(NC(=O)c2ccc3ccccc3n2)n1	-44	1	-181	-28	0	·	·
c1ccc(CNc2nc(NCCc3ccncc3)c3sccc3n2)cc1	43	·	81*	·	·	52	55
S=C(NN=C(c1ccccc1)c1ccccn1)N(Cc1ccccn1)Cc1ccccn1	-4	·	92*	63*	·	100*	79*
Cc1ccc(Cl)cc1N1CCN(C(=O)CN(C2CCCCC2)S(C)(=O)=O)CC1	21	3	53	3	0	61	61
O=C(Nc1ccccc1N1CCOCC1)c1cnccn1	15	-1	-21	2	2	·	·
COc1ccc(NS(=O)(=O)c2ccc3oc(SC)nc3c2)cc1	9	0	74*	2	0	53	56
Cc1csc2ncnc(N3CCN(C(=S)Nc4ccc(F)cc4F)CC3)c12	90*	1	61	·	0	93*	82*
C[C@H]1[C@H](C)CC[C@]2(C(=O)O)CC[C@]3(C)C(=CC[C@@H]4[C@@]5(C)CC[C@H](O)C(C)(C)[C@@H]5CC[C@]43C)[C@H]12	13	5	10	1	0	·	·
COc1ccc2c(CC(=O)Nc3ncc(C)s3)coc2c1	8	7	62	-53	2	96*	-67
SMILES	TROY signal inh	NR2E3 ag-1	NR2E3 ag-2	LMP1 NFkB inh	HIF act	NR2E3 ag confirm	GAL4-VP16 luc
Cc1noc(NS(=O)(=O)c2ccc(NC(=O)c3cc(S(=O)(=O)Nc4ccc(F)cc4)ccc3Cl)cc2)c1C	-2	·	28	6	·	·	·
Cc1nn(Cc2ccc(Cl)c(Cl)c2)c(C)c1NC(=O)c1sc2ccccc2c1Cl	32	0	51	5	0	57	29
Cc1ccc(C(=O)N/C(=C\c2cccs2)C(=O)N2CCOCC2)cc1C	8	4	-27	-4	0	·	·
N#C/C(=N\Nc1cccc(C(F)(F)F)c1)C(=O)c1csc(-c2cccnc2)n1	66*	-1	77*	-2	0	94*	77*
Cc1ccc(-n2sc3cc(F)ccc3c2=O)c(C)c1	-8	·	54	6	·	-2	-2
OCC1(Cc2ccccc2F)CCCN(CC2CCCCC2)C1 (stereo not drawn)	8	1	-12	5	-1	·	·
COc1cccc(NC(=S)Nc2ccc(Br)cc2Cl)c1	-38	-2	-17	-5	2	·	·
CC(C)(C)OC(=O)N1CCCC(C(=O)Nc2ccc(C(=O)NCCc3ccccc3)cc2)C1 (stereo not drawn)	-11	·	-31	2	·	·	·
CC(=O)N1CCN(C(=O)c2ccc3c(c2)OCO3)CC1	4	·	1	-9	·	·	·
COc1ccc(CCNC(=O)c2cc3ccc(Cl)cc3nc2N)cc1	12	·	90*	·	·	90*	77*
COc1ccc(N/N=C(\C#N)C(=N)N2CCCCC2)cc1	7	-4	-89	-21	4	·	·
Cc1cccc(N2CCN(S(=O)(=O)c3ccc4c(c3)NC(=O)C(C)S4)CC2)c1C (stereo not drawn)	26	-2	53	3	0	45	48
CN1CCN(C(=O)c2ccc(OCCOc3ccccc3)cc2)CC1	0	-2	-8	-4	0	·	·
O=C(NCc1ccco1)c1cc(-c2ccc(F)cc2)on1	-30	3	-93	3	5	·	·
O=C(Nc1ccc2c(c1)OCCO2)C(c1ccnc2ccccc12)N1CCN(c2ccc(C(F)(F)F)cn2)CC1 (stereo not drawn)	69*	·	58	·	·	29	2
COC1(OC)C(/C=C/c2ccc(C)cc2)C(C#N)(C#N)C1(OC)OC (stereo not drawn)	-20	-3	77*	3	1	-31	7
